Test results taken from ChEMBL document CHEMBL1142735, “Discovery of a new series of centrally active tricyclic isoxazoles combining serotonin (5-HT) reuptake inhibition with alpha2-adrenoceptor blocking activity” (J Med Chem, 2005).

Tests used:
[1] = molecular target: D(3) dopamine receptor (Homo sapiens, UniProt P35462); assay: Inhibition of [125I]-iodosulpiride binding to Dopamine receptor D3
In short: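 Radioligand competition using membranes from a cell line transfected with human D3 receptor, incubated under optimized conditions. Bound ligand read by scintillation proximity assay rather than filtration. Ki by Cheng-Prusoff.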

[2] = molecular target: Sodium-dependent dopamine transporter (Rattus norvegicus, UniProt P23977); assay: Inhibition of [3H]WIN-35428 binding to Dopamine transporter of rat striatum; type: tissue-based
Sodium-dependent dopamine transporter, sequence (P23977 whole entry): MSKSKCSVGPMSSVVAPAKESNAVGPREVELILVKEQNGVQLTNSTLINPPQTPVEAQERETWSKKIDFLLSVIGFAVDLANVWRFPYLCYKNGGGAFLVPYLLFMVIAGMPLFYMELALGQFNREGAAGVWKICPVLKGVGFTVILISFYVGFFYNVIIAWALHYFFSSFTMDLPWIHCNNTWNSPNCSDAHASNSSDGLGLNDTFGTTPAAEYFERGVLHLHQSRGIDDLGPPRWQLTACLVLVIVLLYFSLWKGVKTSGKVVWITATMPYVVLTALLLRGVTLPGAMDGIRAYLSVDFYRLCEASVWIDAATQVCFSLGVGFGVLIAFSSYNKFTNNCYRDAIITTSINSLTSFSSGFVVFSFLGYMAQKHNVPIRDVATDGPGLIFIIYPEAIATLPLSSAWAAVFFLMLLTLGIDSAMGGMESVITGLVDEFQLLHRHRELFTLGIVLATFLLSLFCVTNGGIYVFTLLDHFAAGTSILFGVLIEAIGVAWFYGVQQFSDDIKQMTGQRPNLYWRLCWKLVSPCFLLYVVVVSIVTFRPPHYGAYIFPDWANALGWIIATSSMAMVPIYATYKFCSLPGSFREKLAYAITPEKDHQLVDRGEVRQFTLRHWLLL
In short: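 Competition binding using rat striatum membranes incubated with the radioligand under optimized conditions, separated by filtration.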

[3] = molecular target: T1, D(4) dopamine receptor (Homo sapiens, UniProt P21917); assay: Inhibition of [3H]spiperone binding to Dopamine receptor D4
T1 sequence (P21917 whole entry): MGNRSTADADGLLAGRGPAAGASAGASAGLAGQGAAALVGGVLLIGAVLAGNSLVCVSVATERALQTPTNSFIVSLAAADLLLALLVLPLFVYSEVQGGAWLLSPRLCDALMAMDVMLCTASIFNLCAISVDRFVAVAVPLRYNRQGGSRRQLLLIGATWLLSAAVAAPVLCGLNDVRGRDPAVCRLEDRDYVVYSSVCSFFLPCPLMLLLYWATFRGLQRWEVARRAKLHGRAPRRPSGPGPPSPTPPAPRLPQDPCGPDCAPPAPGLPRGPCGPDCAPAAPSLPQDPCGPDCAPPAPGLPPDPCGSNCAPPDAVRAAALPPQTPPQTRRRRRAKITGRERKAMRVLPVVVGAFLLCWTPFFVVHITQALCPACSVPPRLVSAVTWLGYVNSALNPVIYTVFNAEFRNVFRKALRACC
In short: (§1)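 Radioligand competition binding on membranes from cell lines carrying the human target, incubated with the labelled ligand under optimized conditions. Separation by filtration, except α1A and D3, which used scintillation proximity assay.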

[4] = test system: Rattus norvegicus; assay: Effective dose for PCA-induced 5-HT depletion was determined by oral administration; type: functional
In short: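 Male Wiga Wistar rats (200 g, n=6 per condition) dosed sc or po (10 mL/kg). At 4 h, frontal cortex removed and extracted with perchloric acid/metabisulfite; 5-HT measured by HPLC-electrochemical detection against a standard curve with dihydroxybenzylamine internal standard. Effect scaled between pCA+vehicle and vehicle+vehicle controls; ED50 from sigmoidal fit.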

[5] = molecular target: Histamine H1 receptor (Homo sapiens, UniProt P35367); assay: Inhibition of [3H]pyrilamine binding to Histamine H1 receptor
Histamine H1 receptor, sequence (P35367 whole entry): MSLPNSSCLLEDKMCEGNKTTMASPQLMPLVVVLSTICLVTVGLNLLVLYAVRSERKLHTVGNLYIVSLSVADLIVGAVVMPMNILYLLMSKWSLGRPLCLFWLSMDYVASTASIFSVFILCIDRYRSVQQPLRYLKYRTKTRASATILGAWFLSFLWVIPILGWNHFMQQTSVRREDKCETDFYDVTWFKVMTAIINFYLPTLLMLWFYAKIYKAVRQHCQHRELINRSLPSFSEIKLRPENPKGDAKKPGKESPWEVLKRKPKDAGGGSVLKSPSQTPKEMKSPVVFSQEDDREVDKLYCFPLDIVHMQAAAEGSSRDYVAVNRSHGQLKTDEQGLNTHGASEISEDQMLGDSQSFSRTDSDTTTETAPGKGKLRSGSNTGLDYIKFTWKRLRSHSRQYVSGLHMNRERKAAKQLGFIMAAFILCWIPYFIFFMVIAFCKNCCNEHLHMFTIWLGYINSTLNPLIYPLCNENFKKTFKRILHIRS
In short: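 Radioligand competition on membranes from a cell line transfected with the human target, incubated under optimized conditions. Stopped by rapid filtration. Ki by Cheng-Prusoff.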

[6] = test system: Rattus norvegicus; assay: Effective dose concentration for antagonism ofpCA-Induced excitation was determined by subcutaneous administration; type: functional; conditions: sc
In short: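 Male Wistar rats (200-250 g), fasted overnight, given test compound or solvent sc before challenge. Loss of righting induced by medetomidine 0.10 mg/kg iv; reversal means no loss of righting. Excitation induced by pCA 5 mg/10 mL/kg sc and scored 0-3 over 15 min starting 45 min after pCA; inhibition means score <2.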

[7] = molecular target: T2, Adrenergic receptor alpha-1 (Homo sapiens, UniProt P35348+P25100+P35368); assay: Inhibition of [3H]- prazosin binding to alpha-1 adrenergic receptor; type: protein assay; in short: as §1
T2 sequence (P35348 whole entry): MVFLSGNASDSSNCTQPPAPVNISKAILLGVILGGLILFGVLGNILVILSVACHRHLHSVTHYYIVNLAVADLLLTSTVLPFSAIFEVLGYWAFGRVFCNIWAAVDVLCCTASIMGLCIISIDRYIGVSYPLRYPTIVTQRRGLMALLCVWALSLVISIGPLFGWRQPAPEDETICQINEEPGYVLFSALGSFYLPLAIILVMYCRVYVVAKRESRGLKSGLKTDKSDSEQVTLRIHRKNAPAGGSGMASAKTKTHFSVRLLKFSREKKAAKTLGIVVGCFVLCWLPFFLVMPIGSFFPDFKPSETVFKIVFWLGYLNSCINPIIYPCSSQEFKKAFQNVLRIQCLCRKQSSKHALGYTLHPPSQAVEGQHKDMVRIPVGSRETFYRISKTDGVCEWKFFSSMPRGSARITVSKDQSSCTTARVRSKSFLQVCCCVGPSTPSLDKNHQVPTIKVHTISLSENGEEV
T2 sequence (P25100 whole entry): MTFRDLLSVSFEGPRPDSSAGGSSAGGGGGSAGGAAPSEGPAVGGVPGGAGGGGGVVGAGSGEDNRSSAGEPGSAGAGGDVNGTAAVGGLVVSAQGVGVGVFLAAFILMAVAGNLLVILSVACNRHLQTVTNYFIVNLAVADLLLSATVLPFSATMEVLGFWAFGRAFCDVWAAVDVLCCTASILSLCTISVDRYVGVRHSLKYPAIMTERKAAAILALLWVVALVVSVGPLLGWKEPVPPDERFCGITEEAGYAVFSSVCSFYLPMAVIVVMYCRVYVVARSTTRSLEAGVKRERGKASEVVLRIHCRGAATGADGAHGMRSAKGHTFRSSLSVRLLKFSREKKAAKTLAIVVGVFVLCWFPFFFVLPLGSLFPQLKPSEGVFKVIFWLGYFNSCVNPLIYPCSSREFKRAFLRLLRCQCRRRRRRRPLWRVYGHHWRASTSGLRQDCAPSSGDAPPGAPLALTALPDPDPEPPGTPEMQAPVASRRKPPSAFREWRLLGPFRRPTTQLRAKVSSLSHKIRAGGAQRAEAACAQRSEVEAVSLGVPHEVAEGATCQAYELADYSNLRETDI
T2 sequence (P35368 whole entry): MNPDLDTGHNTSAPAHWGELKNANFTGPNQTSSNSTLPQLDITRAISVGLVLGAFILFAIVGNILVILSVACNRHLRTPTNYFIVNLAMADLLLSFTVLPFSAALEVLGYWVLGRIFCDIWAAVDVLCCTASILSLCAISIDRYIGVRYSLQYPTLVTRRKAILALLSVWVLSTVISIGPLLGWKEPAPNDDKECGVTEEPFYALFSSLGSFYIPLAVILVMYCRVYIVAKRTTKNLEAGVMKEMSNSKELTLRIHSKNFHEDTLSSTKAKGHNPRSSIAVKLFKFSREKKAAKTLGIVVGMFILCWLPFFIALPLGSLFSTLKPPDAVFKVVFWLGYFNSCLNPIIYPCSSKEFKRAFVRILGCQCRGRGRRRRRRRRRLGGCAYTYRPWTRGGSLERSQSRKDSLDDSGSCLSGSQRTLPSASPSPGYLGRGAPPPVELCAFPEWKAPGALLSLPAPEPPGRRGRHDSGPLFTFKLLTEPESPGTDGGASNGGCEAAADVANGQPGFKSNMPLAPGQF

D(3) dopamine receptor, sequence (P35462 whole entry): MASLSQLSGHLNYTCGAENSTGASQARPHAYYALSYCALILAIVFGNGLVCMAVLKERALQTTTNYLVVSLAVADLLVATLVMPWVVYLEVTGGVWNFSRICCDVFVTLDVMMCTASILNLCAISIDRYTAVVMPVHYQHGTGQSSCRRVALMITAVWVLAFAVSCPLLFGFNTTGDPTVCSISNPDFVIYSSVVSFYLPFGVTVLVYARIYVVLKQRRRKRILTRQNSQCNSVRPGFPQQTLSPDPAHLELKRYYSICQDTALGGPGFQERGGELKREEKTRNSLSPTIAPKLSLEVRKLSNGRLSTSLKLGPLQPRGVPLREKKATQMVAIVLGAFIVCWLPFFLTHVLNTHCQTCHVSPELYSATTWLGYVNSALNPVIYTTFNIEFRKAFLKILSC

Row | SMILES | Ki [1] | Ki [2] | Ki [3] | ED50 [4] | Ki [5] | ED50 [6] | Ki [7]
1 | COc1cc2c(cc1OC)C1=NO[C@@H](CN3CCN(C/C=C/c4ccccc4)CC3)[C@@H]1CO2 | 270 nM | 515 nM | > 1000 nM | 1.1 mg/kg | > 1000 nM | 0.39 mg/kg | > 1000 nM
2 | COc1cc2c(cc1OC)C1=NO[C@@H](CN3CCN(C/C(C)=C/c4ccccc4)CC3)[C@@H]1CO2 | 433 nM | > 1000 nM | > 1000 nM | 3.8 mg/kg | 113 nM |  | 380 nM
3 | COc1cc2c(cc1OC)C1=NO[C@@H](CN3CCN(Cc4ccc5ccccc5c4)CC3)[C@@H]1CO2 | 107 nM | 246 nM | > 1000 nM | 2.6 mg/kg | 460 nM | 0.08 mg/kg | > 1000 nM
4 | COc1cc2c(cc1OC)C1=NO[C@@H](CN3CCN(C/C=C(\C)c4ccccc4)CC3)[C@@H]1CO2 | 611 nM | 368 nM | > 1000 nM | 3.5 mg/kg | > 1000 nM | 0.5 mg/kg | > 1000 nM
